Laboratory results as given in paper PMC6360136 (Investigational new drugs, 2018).

System: orthotopic pancreatic patient-derived xenograft (PDX) tumor
Assay: In vivo efficacy study in orthotopic pancreatic PDX mouse model
Conditions: 0.25 mg/kg i.p. every other day, NSG mice
Outline: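 A surgically resected human pancreatic ductal adenocarcinoma was expanded as 3 × 3 mm flank implants in female NSG mice and passaged at 2.0 cm. Second-generation tumour was then implanted orthotopically. On postoperative day 45 (palpable, 3–4 mm), mice were randomised to test compound 0.25 mg/kg i.p. or DMSO control every other day until endpoint. Diameter was measured by calipers and ultrasound every 3–5 days and volume calculated from it. Analysis used repeated-measures two-way ANOVA with Sidak tests.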

CC[C@H](C)[C@@H]1C(=O)N2CCC[C@@H]2C(=O)O[C@H](C(C)(C)C)C[C@@H](C)C[C@@H](O)C(C)(C)C2=N[C@H](CCC(=O)N[C@@H](Cc3ccc(OC)cc3)C(=O)N(C)[C@@H](C)C(=O)N1C)CS2 [Apra S10, apratoxin S10]
tumor growth (tumor volume): significantly retarded tumor growth
